This is an account of results in ChEMBL document CHEMBL1275323, “Synthesis and biological evaluation of 2-phenylthiazole-4-carboxamide derivatives as anticancer agents” (Eur J Med Chem, 2010).

The structures appear in SMILES notation. Values after ≈ are worked out from the molar mass of the structure shown. Bounds are passed on as bounds.

Format in all cases: functional, cell-based
Test [1] deals with T47D. Put plainly: Cytotoxicity against human T47D cells after 48 hrs by MTT assay. An outline of the steps:
(§1)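 Cells seeded at 8000–10,000 viable cells/well and left 48 h to attach, then exposed to a range of compound concentrations for a further 48–96 h, depending on the cell line's cycle. After a PBS wash, MTT was added and the formazan was dissolved in DMSO. Absorbance was read at 550 nm against 690 nm reference. IC50 was obtained by linear regression from two independent experiments in triplicate (mean ± SD). Methotrexate served as reference.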

In test [2] the test system is HT-29. Put plainly: Cytotoxicity against human HT-29 cells after 48 hrs by MTT assay. The settings on record: HT-29, 48 h. The method, boiled down: as §1
On the technique in general: Tetrazolium dyes change colour on reduction, which living cells bring about.

The test system of test [3] is Caco-2. Kind of test: Cytotoxicity against human Caco-2 cells after 48 hrs by MTT assay. The settings on record: Caco-2, 48 h. An outline of the steps: as §1

The term IC50 denotes the concentration that inhibits the measured activity by half. A higher IC50 goes with lower potency. Take `O=C(Cc1ccccc1Cl)NCc1ccc(-c2nc(C(=O)N3CCCCC3)cs2)cc1`: the concentration for half-maximal inhibition (IC50) stood at 24.3 µg/mL (≈ 53.4 µM) in test [1], 26.8 µg/mL (≈ 59 µM) in test [2] and 12.8 µg/mL (≈ 28.1 µM) in test [3].

On to `O=C(Cc1cccc(Cl)c1)NCc1ccc(-c2nc(C(=O)N3CCCCC3)cs2)cc1`, for which the IC50 in test [1] turned out to be 37.6 µg/mL (≈ 82.9 µM); in test [2], 64.3 µg/mL (≈ 142 µM); in test [3], 155 µg/mL (≈ 341 µM).

With `O=C(Cc1ccc(Cl)cc1)NCc1ccc(-c2nc(C(=O)N3CCCCC3)cs2)cc1`, the IC50 in test [1] turned out to be 11.8 µg/mL (≈ 26 µM); in test [2] it was 5.37 µg/mL (≈ 11.8 µM); in test [3], 89.9 µg/mL (≈ 198 µM).

For `O=C(Cc1ccccc1F)NCc1ccc(-c2nc(C(=O)N3CCCCC3)cs2)cc1`, the IC50 in test [1] was 18.8 µg/mL (≈ 43 µM); in test [2] it was > 1000 µg/mL; in test [3], 18.1 µg/mL (≈ 41.4 µM).

For the molecule `O=C(Cc1cccc(F)c1)NCc1ccc(-c2nc(C(=O)N3CCCCC3)cs2)cc1`, the IC50 in test [1] came to 2.02 µg/mL (≈ 4.62 µM); in test [2] it was 9.84 µg/mL (≈ 22.5 µM); in test [3], 4.32 µg/mL (≈ 9.87 µM).

For `O=C(Cc1ccc(F)cc1)NCc1ccc(-c2nc(C(=O)N3CCCCC3)cs2)cc1`, the IC50 in test [1] was 14.2 µg/mL (≈ 32.4 µM); in test [2], 52 µg/mL (≈ 119 µM); in test [3], 114 µg/mL (≈ 260 µM).

Turning to `O=C(Cc1ccc(Br)cc1)NCc1ccc(-c2nc(C(=O)N3CCCCC3)cs2)cc1`, the IC50 amounted to 29.5 µg/mL (≈ 59.1 µM) in test [1], 45.3 µg/mL (≈ 90.8 µM) in test [2] and 52 µg/mL (≈ 104 µM) in test [3].

On to `COc1ccccc1CC(=O)NCc1ccc(-c2nc(C(=O)N3CCCCC3)cs2)cc1`, for which the IC50 in test [1] is 6.83 µg/mL (≈ 15.2 µM); in test [2] it was 4.46 µg/mL (≈ 9.92 µM); in test [3], 28.1 µg/mL (≈ 62.4 µM).

`COc1cccc(CC(=O)NCc2ccc(-c3nc(C(=O)N4CCCCC4)cs3)cc2)c1`: the half-inhibitory concentration (IC50) in test [1] worked out at 40.3 µg/mL (≈ 89.6 µM); in test [2], 447 µg/mL (≈ 995 µM); in test [3], 41.1 µg/mL (≈ 91.4 µM).

As to `COc1ccc(CC(=O)NCc2ccc(-c3nc(C(=O)N4CCCCC4)cs3)cc2)cc1`, the IC50 in test [1] is 21.6 µg/mL (≈ 48 µM); in test [2] it was > 1000 µg/mL; in test [3] it was 1.88 µg/mL (≈ 4.18 µM).

Turning to `CN(Cc1cnc2nc(N)nc(N)c2n1)c1ccc(C(=O)N[C@@H](CCC(=O)O)C(=O)O)cc1` [METHOTREXATE], the results for the concentration for half-maximal inhibition (IC50) in test [1], in test [2] and in test [3] were 0.16 µg/mL (≈ 0.352 µM), 0.23 µg/mL (≈ 0.506 µM) and 0.32 µg/mL (≈ 0.704 µM), respectively.
